The IC50 is the concentration that inhibits the measured activity by half. The term inhibition denotes how much of the control response was suppressed.

The subject of assay [1] is Ebolavirus. The assay can be described thus: Inhibition of fluorescent dsRNA probe binding to N-terminal His-tagged recombinant Ebola virus VP35 interferon inhibitory domain assessed as normalized intensity for DNA binding at 200 uM pre-incubated for 5 mins before dsRNA addition and measured after 5 mins by ethidium bromide displacement based EMSA method relative to control. Also on record: scale not given: the % may be the effect or the level left. A general note: A gel shift assay detects complexes by their altered migration in electrophoresis.

A short description of assay [2]: (§1) Inhibition of fluorescent dsRNA probe binding to N-terminal His-tagged recombinant Ebola virus VP35 interferon inhibitory domain pre-incubated for 5 mins before dsRNA addition and measured after 5 mins by ethidium bromide displacement based EMSA method relative to control. Further details: species or system Ebolavirus. An outline of the steps:
(§2)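 EMSA: Ni-NTA-purified recombinant VP35 IID was 400 nM before probe addition, in Tris-HCl pH 7.5/NaCl/10% glycerol buffer. Compound was diluted twofold serially from 200 μM and incubated 5 min. An equal volume of 60 nM Cy5.5-dsRNA probe was added, then 5 min at room temperature and then on ice. Agarose gel, infrared scan; IC50 taken from the dose-response.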

For assay [3], the system named is Ebolavirus. Described as §1. An outline of the steps: as §2
A further assay concerns DNA. The experiment in a line: Binding affinity to DNA (unknown origin) assessed as inhibition of fluorescent dsRNA probe binding to DNA at 200 uM at 200 uM pre-incubated for 5 mins before dsRNA addition and measured after 5 mins by ethidium bromide displacement based EMSA method relative to control. The assay is classed as nucleic-acid assay.
For a further assay, the system named is RNA. The assay can be described thus: Binding affinity to RNA (unknown origin) assessed as inhibition of fluorescent dsRNA probe binding to DNA at 200 uM at 200 uM pre-incubated for 5 mins before dsRNA addition and measured after 5 mins by ethidium bromide displacement based EMSA method relative to control. The assay is classed as nucleic-acid assay.
Assay [4] has as its system Ebolavirus. The experiment in a line: Inhibition of fluorescent dsRNA probe binding to N-terminal His-tagged recombinant Ebola virus VP35 interferon inhibitory domain at 200 uM pre-incubated for 5 mins before dsRNA addition and measured after 5 mins by ethidium bromide displacement based EMSA method relative to control. An outline of the steps:
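Recombinant VP35 IID was expressed in E. coli BL-21 and purified on Ni-NTA. It was 400 nM before probe addition, in 10 mM Tris-HCl pH 7.5, 10 mM NaCl, 10% glycerol, with 200 μM compound for 5 min. An equal volume of 60 nM Cy5.5-labelled 10-bp dsRNA was added, then 5 min at room temperature and then on ice. Run on 1% agarose in chilled TAE; infrared scan.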

SMILES strings stand for the structures. The source made the active and inactive calls. No cut-off for these calls is given here.

With `COC1=C/C(=C/C=C(\NNC(=S)NN)c2sc(NNC(C)=O)nc2C)C=CC1=O`, in the assay with Ebolavirus [1], the Activity amounted to 81.5%. Besides, the IC50 in assay [2] was 20 µM. Besides, the inhibition entry with Ebolavirus [3] was “Dose-dependent effect”. For the same compound, the result in the assay with DNA and in the assay with RNA was inactive.
Consider `CCOC(=O)NC(NC(=O)OCC)c1ccc(C(NC(=O)OCC)NC(=O)OCC)cc1`, for which the Activity with Ebolavirus [1] lay within 79.6 to 108%. Besides, the inhibition in the assay with Ebolavirus [4] was above 50%. In addition, the outcome in the assay with DNA and in the assay on RNA was inactive.
With `Cc1nc(-n2nc(-c3ccccc3)cc2-c2ccccc2)sc1C(=O)/C=C/c1ccc([N+](=O)[O-])cc1`, the Activity in the assay on Ebolavirus [1] was found to be 76.3%. Besides, the outcome in the assay with DNA and in the assay on RNA was inactive.
Regarding `CCOc1ccccc1C(SCC(=O)O)SCC(=O)O`, in the assay on Ebolavirus [1], the Activity was in the range of 92 to 107%. The inhibition in the assay with Ebolavirus [4] was above 50%. The result in the assay with DNA and in the assay on RNA was inactive.
For the compound `c1coc(CNCNCc2ccco2)c1`, the Activity in the assay with Ebolavirus [1] was in the range of 45 to 98.4%. Besides, the inhibition entry with Ebolavirus [4] is “inactive”. In addition, the result in the assay with DNA and in the assay on RNA was inactive.
Regarding `CN1CCN(CCSC(=O)C(Cl)(c2ccccc2)C2CCCC2)CC1` (stereo not drawn), the Activity in the assay with Ebolavirus [1] is 72.3 to 91.8%. Besides, the inhibition with Ebolavirus [4] was above 50%. The result with DNA and in the assay with RNA was inactive.
`CCC(=O)NNC(/C=C/c1cccc(O)c1)=C1/S/C(=N\c2ccc(C)cc2[N+](=O)[O-])N=C1C`: the Activity in the assay with Ebolavirus [1] fell in the range of 73.8 to 92.7%. For the same compound, the result in the assay on DNA and with RNA was inactive.
Regarding `NC(=O)NC(NC(=O)NC(NC(N)=O)c1ccco1)c1ccco1` (stereo not drawn), the Activity with Ebolavirus [1] is 98.1 to 116%. Further, the IC50 in assay [2] amounted to 4 µM. Moreover, the inhibition in the assay with Ebolavirus [4] was above 50%. Besides, the result with DNA and in the assay on RNA was inactive.
Consider `O=C(OCCCCOC(=O)N1C(=O)c2ccccc2C1=O)N1C(=O)c2ccccc2C1=O`, for which, in the assay on Ebolavirus [1], the Activity is 46.8 to 78.5%. Also, in the assay on Ebolavirus [4], the inhibition was above 50%. The outcome in the assay on DNA and with RNA was Active.
Take `Nc1nnc2nc(CC(=O)c3cccc([N+](=O)[O-])c3)c(CC(=O)c3cccc([N+](=O)[O-])c3)nn12`: the Activity in the assay on Ebolavirus [1] lay within 60.7 to 88.8%. For the same compound, the result in the assay with DNA and with RNA was inactive.
Consider `CNCc1ccco1`, for which, in the assay with Ebolavirus [1], the Activity lay within 110 to 117%. In addition, the inhibition result in the assay with Ebolavirus [4] was “inactive”. The outcome in the assay with DNA and in the assay with RNA was inactive.

The record behind these values is ChEMBL document CHEMBL4428120, “In silico and in vitro methods to identify ebola virus VP35-dsRNA inhibitors” (Bioorg Med Chem, 2016).
